Measurements as given in ChEMBL document CHEMBL4152356, “Amphipathic sulfonamidobenzamides mimicking small antimicrobial marine natural products; investigation of antibacterial and anti-biofilm activity against antibiotic resistant clinical isolates” (Bioorg Med Chem, 2018).
Calls of active or inactive are those of the source.

Experiments:
Staphylococcus aureus [1] = test: Antibacterial activity against Staphylococcus aureus ATCC 9144 after 48 hrs by microdilution method; format: functional; details: ATCC 9144, 48 h
Outline: (§1)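 Broth microdilution (CLSI M07-A9, modified) in Mueller-Hinton broth; inoculum about 2.5-3 × 10^4 cells/ml mixed 1:1 with serial compound dilutions. Stock solutions in up to 100% DMSO, final DMSO ≤1%. Incubated 35 °C for 48 h.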

[2] = system: Staphylococcus epidermidis; test: Antibacterial activity against methicillin resistant Staphylococcus epidermidis RP62A ATCC 35984/CCUG 31568 after 48 hrs by microdilution method; format: functional; details: RP62A ATCC 35984/CCUG 31568, 48 h
Outline: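 Broth microdilution (modified CLSI M07-A9) against the MRSE reference strain. Inoculum of about 2.5-3 × 10^4 cells/ml in Mueller-Hinton broth mixed 1:1 with serial compound dilutions; final DMSO ≤1%. Incubated 35 °C, 48 h.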

Bacillus subtilis [3] = test: Antibacterial activity against Bacillus subtilis 168 ATCC 23857 after 48 hrs by microdilution method; format: functional; details: subsp. subtilis str. 168 ATCC 23857, 48 h; outline: as §1
[4] = system: Corynebacterium glutamicum; test: Antibacterial activity against Corynebacterium glutamicum ATCC 13032 after 48 hrs by microdilution method; format: functional; details: ATCC 13032, 48 h; outline: as §1
Escherichia coli [5] = test: Antibacterial activity against Escherichia coli ATCC 25922 after 48 hrs by microdilution method; format: functional; details: ATCC 25922, 48 h; outline: as §1
Pseudomonas aeruginosa [6] = test: Antibacterial activity against Pseudomonas aeruginosa PAO1 DSM 19880 ATCC 15692 after 48 hrs by microdilution method; format: functional; details: PAO1 DSM 19880 ATCC 15692, 48 h; outline: as §1
Erythrocyte = test: Hemolytic activity against human RBC measured after 1 hr; format: cell-based
Outline: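 Washed human RBCs from a healthy donor (heparinized) at 10% in PBS pH 7.4, mixed 9:1 with serial compound dilutions, 37 °C for 1 h. Baseline set by 0.5% DMSO in 50% PBS, 100% lysis by 0.05% Triton X-100. EC50 is the concentration giving 50% lysis.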

MRC5 = test: Cytotoxicity against human MRC5 cells after 72 hrs by MTS assay; format: cell-based; details: MRC5, 72 h
Outline: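 MRC-5 lung fibroblasts in DMEM with 10% FBS, 37 °C, 5% CO2; seeded at 4000 cells/well, adhered 24 h, medium replaced. Two-fold dilutions up to 100 µg/ml for 72 h, then MTS for 1 h and absorbance at 485 nm. Controls were 1% DMSO (negative) and 0.5% Triton X-100 (positive). EC50 is the concentration giving 50% inhibition of survival.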

[7] = Selectivity index, ratio of EC50 for human RBC to MIC for methicillin resistant Staphylococcus epidermidis RP62A ATCC 35984/CCUG 31568; format: toxicity; details: human red blood cells (RBC), read-out: Selectivity Index
Outline: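 SI = hemolytic EC50 / MRSE MIC. Hemolysis: washed human RBCs (heparinized blood, healthy adult donor) at 10% in PBS pH 7.4, mixed 9:1 with serial compound dilutions, 37 °C for 1 h. 0.05% Triton X-100 set 100% lysis, 0.5% DMSO set baseline. MIC from MHB microdilution, 35 °C, […].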

Staphylococcus aureus [8] = test: Antibacterial activity against Staphylococcus aureus clinical isolates after 24 hrs by microdilution method; format: functional
Outline: (§2)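 Clinical isolate screen by broth microdilution with about 1-1.2 × 10^6 cells/ml and 24 h incubation. MIC is the lowest concentration with no growth. For isolate collections, MIC90 is the MIC inhibiting ≥90% of isolates. Multidrug resistance was defined as resistance to at least […] antimicrobial class.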

Enterococcus sp. = test: Antibacterial activity against Enterococcus sp. clinical isolates after 24 hrs by microdilution method; format: functional; outline: as §2
Escherichia coli [9] = test: Antibacterial activity against Escherichia coli clinical isolates after 24 hrs by microdilution method; format: functional; outline: as §2
Pseudomonas aeruginosa [10] = test: Antibacterial activity against Pseudomonas aeruginosa clinical isolates after 24 hrs by microdilution method; format: functional; outline: as §2
Klebsiella pneumoniae = test: Antibacterial activity against Klebsiella pneumoniae clinical isolates after 24 hrs by microdilution method; format: functional; outline: as §2
[11] = system: Staphylococcus epidermidis; test: Antibiofilm activity against Staphylococcus epidermidis RP62A ATCC 35984/CCUG 31568 incubated for 24 +/- 2 hrs by crystal violet staining based assay; format: functional
Outline: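 Mature S. epidermidis RP62A biofilms: filtered overnight TSB culture adjusted to 2 McFarland, diluted in TSB with 1% glucose to about 6 × 10^6 CFU/ml, grown 24 ± 2 h at 37 °C static, then PBS-washed. Compounds in 50% TSBglu added for 24 ± 2 h at 37 °C. Biomass given as % of untreated control; ≥90% eradication threshold. Compounds tested at 2x, 5x and 10x MIC, 4-8 parallels on 2-3 plates, highest and lowest values excluded.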

Bacillus subtilis [12] = test: Induction of membrane disruption in Bacillus subtilis 168 expressing luciferase at 12.5 ug/ml measured up to 60 secs by luminescence assay; format: functional, organism-based; details: subsp. subtilis str. 168
Outline: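 Luminescence followed up to […]. Fold induction is maximal luminescence relative to chlorhexidine control (31 or 20 µg/ml). Mean ± SD of two experiments.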

[13] = Solubility of the compound in PBS

## CN(c1cccc(C(=O)NCCNC(=N)N)c1)S(=O)(=O)c1cc(C(C)(C)C)cc(C(C)(C)C)c1.Cl
Staphylococcus aureus [1]
  MIC: 4 µg/mL
[2]
  MIC: 4 µg/mL
Bacillus subtilis [3]
  MIC: 4 µg/mL
[4]
  MIC: 2 µg/mL
Escherichia coli [5]
  MIC: 32 µg/mL
Pseudomonas aeruginosa [6]
  MIC: 32 µg/mL
Erythrocyte
  EC50: 95 µg/mL
MRC5
  EC50: 91 µg/mL
[7]
  selectivity ratio: 24
Staphylococcus aureus [8]
  MIC: 8 µg/mL
Enterococcus sp.
  MIC: 16 µg/mL
Escherichia coli [9]
  MIC: 32 µg/mL
Pseudomonas aeruginosa [10]
  MIC: 32 µg/mL
Klebsiella pneumoniae
  MIC: 64 µg/mL
[11]
  MBIC=>90: 40 µg/mL
Bacillus subtilis [12]
  Activity: Active

## COc1c(C(C)(C)C)cc(S(=O)(=O)Nc2ccc(C(=O)NCCNC(=N)N)cc2)cc1C(C)(C)C.Cl
Staphylococcus aureus [1]
  MIC: 4 µg/mL
[2]
  MIC: 4 µg/mL
Bacillus subtilis [3]
  MIC: 4 µg/mL
[4]
  MIC: 4 µg/mL
Escherichia coli [5]
  MIC: 32 µg/mL
Pseudomonas aeruginosa [6]
  MIC: 64 µg/mL
Erythrocyte
  EC50: 64 µg/mL
MRC5
  EC50: > 100 µg/mL
[7]
  selectivity ratio: 16
Staphylococcus aureus [8]
  MIC: 8 µg/mL
Enterococcus sp.
  MIC: 64 µg/mL
Escherichia coli [9]
  MIC: > 128 µg/mL
Pseudomonas aeruginosa [10]
  MIC: 32 µg/mL
Klebsiella pneumoniae
  MIC: > 128 µg/mL
[11]
  MBIC=>90: 40 µg/mL
[13]
  solubility: > 64 µg/mL

## CC(C)(C)c1cc(C(C)(C)C)cc(S(=O)(=O)Nc2cccc(C(=O)NCCNC(=N)N)c2)c1.Cl
Staphylococcus aureus [1]
  MIC: 8 µg/mL
[2]
  MIC: 8 µg/mL
Bacillus subtilis [3]
  MIC: 8 µg/mL
[4]
  MIC: 4 µg/mL
Escherichia coli [5]
  MIC: 32 µg/mL
Pseudomonas aeruginosa [6]
  MIC: 32 µg/mL
Erythrocyte
  EC50: 92 µg/mL
MRC5
  EC50: > 100 µg/mL
[7]
  selectivity ratio: 12
Staphylococcus aureus [8]
  MIC: 8 µg/mL
Enterococcus sp.
  MIC: 32 µg/mL
Escherichia coli [9]
  MIC: 64 µg/mL
Pseudomonas aeruginosa [10]
  MIC: 64 µg/mL
Klebsiella pneumoniae
  MIC: 128 µg/mL
[11]
  MBIC=>90: 40 µg/mL

## CC(C)(C)c1cc(C(C)(C)C)cc(S(=O)(=O)Nc2ccc(C(=O)NCCNC(=N)N)cc2)c1.Cl
Staphylococcus aureus [1]
  MIC: 4 µg/mL
[2]
  MIC: 4 µg/mL
Bacillus subtilis [3]
  MIC: 8 µg/mL
[4]
  MIC: 4 µg/mL
Escherichia coli [5]
  MIC: 32 µg/mL
Pseudomonas aeruginosa [6]
  MIC: 64 µg/mL
Erythrocyte
  EC50: 64 µg/mL
MRC5
  EC50: > 100 µg/mL
[7]
  selectivity ratio: 16
Staphylococcus aureus [8]
  MIC: 8 µg/mL
Enterococcus sp.
  MIC: 32 µg/mL
Escherichia coli [9]
  MIC: > 128 µg/mL
Pseudomonas aeruginosa [10]
  MIC: > 128 µg/mL
Klebsiella pneumoniae
  MIC: > 128 µg/mL
[11]
  MBIC=>90: 40 µg/mL
[13]
  solubility: > 64 µg/mL

## CN(c1ccc(C(=O)NCCNC(=N)N)cc1)S(=O)(=O)c1cc(C(C)(C)C)cc(C(C)(C)C)c1.Cl
Staphylococcus aureus [1]
  MIC: 4 µg/mL
[2]
  MIC: 4 µg/mL
Bacillus subtilis [3]
  MIC: 4 µg/mL
[4]
  MIC: 2 µg/mL
Escherichia coli [5]
  MIC: 32 µg/mL
Pseudomonas aeruginosa [6]
  MIC: 16 µg/mL
Erythrocyte
  EC50: 45 µg/mL
MRC5
  EC50: 36 µg/mL
[7]
  selectivity ratio: 11
Staphylococcus aureus [8]
  MIC: 4 µg/mL
Enterococcus sp.
  MIC: 32 µg/mL
Escherichia coli [9]
  MIC: 32 µg/mL
Pseudomonas aeruginosa [10]
  MIC: 16 µg/mL
Klebsiella pneumoniae
  MIC: 64 µg/mL
[11]
  MBIC=>90: 40 µg/mL

## Cl.N=C(N)NCCNC(=O)c1ccc(NS(=O)(=O)c2cc(C(F)(F)F)cc(C(F)(F)F)c2)cc1
Staphylococcus aureus [1]
  MIC: > 128 µg/mL
[2]
  MIC: > 128 µg/mL
Bacillus subtilis [3]
  MIC: > 128 µg/mL
[4]
  MIC: > 128 µg/mL
Escherichia coli [5]
  MIC: > 128 µg/mL
Pseudomonas aeruginosa [6]
  MIC: > 128 µg/mL
Erythrocyte
  EC50: 64 µg/mL
MRC5
  EC50: > 100 µg/mL
[13]
  solubility: > 64 µg/mL

## CC(C)(C)c1cc(C(C)(C)C)cc(S(=O)(=O)NCc2ccc(C(=O)NCCNC(=N)N)cc2)c1.Cl
Staphylococcus aureus [1]
  MIC: 16 µg/mL
[2]
  MIC: 8 µg/mL
Bacillus subtilis [3]
  MIC: 8 µg/mL
[4]
  MIC: 4 µg/mL
Escherichia coli [5]
  MIC: 32 µg/mL
Pseudomonas aeruginosa [6]
  MIC: 32 µg/mL
Erythrocyte
  EC50: 113 µg/mL
MRC5
  EC50: > 100 µg/mL
[7]
  selectivity ratio: 14
Staphylococcus aureus [8]
  MIC: 16 µg/mL
Enterococcus sp.
  MIC: 64 µg/mL
Escherichia coli [9]
  MIC: 128 µg/mL
Pseudomonas aeruginosa [10]
  MIC: 64 µg/mL
Klebsiella pneumoniae
  MIC: 128 µg/mL
[11]
  MBIC=>90: 80 µg/mL

## Cc1cc(C(=O)NCCNC(=N)N)ccc1NS(=O)(=O)c1cc(C(C)(C)C)cc(C(C)(C)C)c1.Cl
Staphylococcus aureus [1]
  MIC: 8 µg/mL
[2]
  MIC: 4 µg/mL
Bacillus subtilis [3]
  MIC: 8 µg/mL
[4]
  MIC: 4 µg/mL
Escherichia coli [5]
  MIC: 32 µg/mL
Pseudomonas aeruginosa [6]
  MIC: > 128 µg/mL
Erythrocyte
  EC50: 104 µg/mL
MRC5
  EC50: 56 µg/mL
[7]
  selectivity ratio: 26
Staphylococcus aureus [8]
  MIC: 8 µg/mL
Enterococcus sp.
  MIC: 32 µg/mL
Escherichia coli [9]
  MIC: 64 µg/mL
Pseudomonas aeruginosa [10]
  MIC: 64 µg/mL
Klebsiella pneumoniae
  MIC: > 128 µg/mL
[11]
  MBIC=>90: 40 µg/mL

## CC(C)(C)c1cc(C(C)(C)C)cc(S(=O)(=O)Nc2ccc(CC(=O)NCCNC(=N)N)cc2)c1.Cl
Staphylococcus aureus [1]
  MIC: 16 µg/mL
[2]
  MIC: 8 µg/mL
Bacillus subtilis [3]
  MIC: 8 µg/mL
[4]
  MIC: 8 µg/mL
Escherichia coli [5]
  MIC: 64 µg/mL
Pseudomonas aeruginosa [6]
  MIC: 64 µg/mL
Erythrocyte
  EC50: 101 µg/mL
MRC5
  EC50: 55 µg/mL
[7]
  selectivity ratio: 13
Staphylococcus aureus [8]
  MIC: 16 µg/mL
Enterococcus sp.
  MIC: 32 µg/mL
Escherichia coli [9]
  MIC: 64 µg/mL
Pseudomonas aeruginosa [10]
  MIC: 64 µg/mL
Klebsiella pneumoniae
  MIC: 128 µg/mL
[11]
  MBIC=>90: 40 µg/mL

## CC(C)(C)c1cc(C(C)(C)C)cc(S(=O)(=O)NCCCCNC(=N)N)c1.Cl
Staphylococcus aureus [1]
  MIC: 8 µg/mL
[2]
  MIC: 8 µg/mL
Bacillus subtilis [3]
  MIC: 16 µg/mL
[4]
  MIC: 4 µg/mL
Escherichia coli [5]
  MIC: 64 µg/mL
Pseudomonas aeruginosa [6]
  MIC: 64 µg/mL
Erythrocyte
  EC50: 110 µg/mL
MRC5
  EC50: 42 µg/mL
[7]
  selectivity ratio: 14
Staphylococcus aureus [8]
  MIC: 16 µg/mL
Enterococcus sp.
  MIC: 32 µg/mL
Escherichia coli [9]
  MIC: 128 µg/mL
Pseudomonas aeruginosa [10]
  MIC: 64 µg/mL
Klebsiella pneumoniae
  MIC: 128 µg/mL
[11]
  MBIC=>90: 40 µg/mL
